{"source": "ChEMBL document CHEMBL1127633", "about": "“Cyclic beta-casomorphin analogues with mixed mu agonist/delta antagonist properties: synthesis, pharmacological characterization, and conformational aspects” (J Med Chem, 1994)", "key": {"Cavia porcellus": {"species": "Cavia porcellus", "test": "In vitro inhibition of electrically evoked contractions of the guinea pig ileum (GPI)", "type": "functional", "in_short": "(§1)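 Electrically evoked contractions of isolated tissue preparations. Each preparation had its own log dose-response curve with [Leu5]enkephalin as standard. Test IC50 values were normalized to that standard. Mean of three to six determinations ± SEM. Partial agonists are reported as % maximal inhibition of contraction at high concentrations.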"}, "Mus musculus": {"species": "Mus musculus", "test": "In vitro inhibition of electrically evoked contractions of the mouse vas deferens (MVD)", "type": "functional", "in_short": "as §1"}, "Mu-type opioid receptor": {"target": "Mu-type opioid receptor (Rattus norvegicus, UniProt P33535)", "sequence (P33535 whole entry)": "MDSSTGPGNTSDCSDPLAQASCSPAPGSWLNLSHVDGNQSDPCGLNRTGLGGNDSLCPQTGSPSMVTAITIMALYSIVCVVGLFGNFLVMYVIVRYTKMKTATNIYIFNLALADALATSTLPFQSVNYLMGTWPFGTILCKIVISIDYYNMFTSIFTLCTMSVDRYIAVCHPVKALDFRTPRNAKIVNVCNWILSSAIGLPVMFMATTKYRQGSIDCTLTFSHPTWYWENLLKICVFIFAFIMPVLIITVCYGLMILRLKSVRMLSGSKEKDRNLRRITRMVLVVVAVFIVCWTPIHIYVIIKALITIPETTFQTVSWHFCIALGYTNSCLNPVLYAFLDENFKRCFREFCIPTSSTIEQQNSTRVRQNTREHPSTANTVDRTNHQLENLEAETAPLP", "test": "Binding affinity for mu opioid receptors by displacement of [3H]-DAMGO from rat brain membrane binding site"}, "[1]": {"target": "Delta-type opioid receptor (Rattus norvegicus, UniProt P33533)", "sequence (P33533 whole entry)": "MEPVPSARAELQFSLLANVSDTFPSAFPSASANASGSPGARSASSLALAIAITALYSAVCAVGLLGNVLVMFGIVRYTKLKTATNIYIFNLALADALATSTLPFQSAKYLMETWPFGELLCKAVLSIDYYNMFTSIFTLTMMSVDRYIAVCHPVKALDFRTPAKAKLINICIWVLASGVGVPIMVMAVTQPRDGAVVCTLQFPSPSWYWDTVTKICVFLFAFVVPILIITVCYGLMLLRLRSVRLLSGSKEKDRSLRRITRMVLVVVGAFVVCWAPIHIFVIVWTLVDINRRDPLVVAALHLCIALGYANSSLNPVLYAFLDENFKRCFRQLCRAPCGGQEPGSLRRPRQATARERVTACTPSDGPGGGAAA", "test": "Binding affinity for delta opioid receptors was determined by displacement of [3H]DSLET from rat brain membrane binding site", "in_short": "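Rat brain membranes incubated 2 h at 0 °C with 0.78 nM [3H]DSLET. IC50 read from dose-displacement curves. […] Mean of three to six determinations ± SEM.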"}}, "note": "Residues, ends and D or L forms follow the SMILES beside them."}
{"smiles": "N[C@@H](Cc1ccc(O)cc1)C(=O)N[C@@H]1CCCNC(=O)[C@H]2CCCN2C(=O)[C@H](Cc2ccc3ccccc3c2)NC1=O", "values": [{"measurement": "IC50", "setting": "Cavia porcellus", "result": 11.8, "unit": "nM"}, {"measurement": "IC50", "setting": "Mus musculus", "result": 32.2, "unit": "nM"}, {"measurement": "Ki", "setting": "Mu-type opioid receptor", "result": 2.74, "unit": "nM"}, {"measurement": "Ki", "setting": "[1]", "result": 28.3, "unit": "nM"}]}
{"smiles": "NC(=O)[C@H](Cc1ccccc1)NC(=O)[C@H](Cc1ccccc1)NC(=O)[C@@H]1Cc2ccccc2CN1C(=O)[C@@H](N)Cc1ccc(O)cc1", "note": "(HELM PEPTIDE1{Y.[Tic].F.F.[am]}$$$$V2.0)", "values": [{"measurement": "IC50", "setting": "Cavia porcellus", "result": 1700, "unit": "nM"}]}
{"smiles": "N[C@@H](Cc1ccc(O)cc1)C(=O)N[C@@H]1CCCNC(=O)CNC(=O)[C@H]2CCCN2C(=O)[C@H](Cc2ccc3ccccc3c2)NC1=O", "values": [{"measurement": "IC50", "setting": "Cavia porcellus", "result": 384, "unit": "nM"}]}
{"smiles": "N[C@@H](Cc1ccc(O)cc1)C(=O)N[C@@H]1CCCNC(=O)CNC(=O)[C@H]2CCCN2C(=O)[C@H](Cc2c[nH]c3ccccc23)NC1=O", "values": [{"measurement": "IC50", "setting": "Cavia porcellus", "result": 27.5, "unit": "nM"}, {"measurement": "IC50", "setting": "Mus musculus", "result": 16.1, "unit": "nM"}, {"measurement": "Ki", "setting": "Mu-type opioid receptor", "result": 2.09, "unit": "nM"}, {"measurement": "Ki", "setting": "[1]", "result": 10.3, "unit": "nM"}]}
{"smiles": "N[C@@H](Cc1ccc(O)cc1)C(=O)N[C@@H]1CCCNC(=O)CNC(=O)[C@H]2CCCN2C(=O)[C@H](Cc2ccccc2)NC1=O", "values": [{"measurement": "IC50", "setting": "Cavia porcellus", "result": 2.14, "unit": "nM"}, {"measurement": "IC50", "setting": "Mus musculus", "result": 4.98, "unit": "nM"}, {"measurement": "Ki", "setting": "Mu-type opioid receptor", "result": 0.881, "unit": "nM"}, {"measurement": "Ki", "setting": "[1]", "result": 13.2, "unit": "nM"}]}
{"smiles": "N[C@@H](Cc1ccc(O)cc1)C(=O)NC1CCCNC(=O)CNC(=O)[C@@H]2CCCN2C(=O)[C@H](Cc2ccccc2)NC1=O", "note": "(single isomer, unassigned)", "values": [{"measurement": "IC50", "setting": "Cavia porcellus", "result": 13.4, "unit": "nM"}, {"measurement": "IC50", "setting": "Mus musculus", "result": 69.9, "unit": "nM"}, {"measurement": "Ki", "setting": "Mu-type opioid receptor", "result": 3.99, "unit": "nM"}, {"measurement": "Ki", "setting": "[1]", "result": 1280, "unit": "nM"}]}
{"smiles": "N[C@@H](Cc1ccc(O)cc1)C(=O)N[C@@H]1CCCNC(=O)CNC(=O)[C@H]2CCCN2C(=O)[C@H](Cc2cccc3ccccc23)NC1=O", "values": [{"measurement": "IC50", "setting": "Cavia porcellus", "result": 14.9, "unit": "nM"}, {"measurement": "IC50", "setting": "Mus musculus", "result": 29.9, "unit": "nM"}, {"measurement": "Ki", "setting": "Mu-type opioid receptor", "result": 3.42, "unit": "nM"}, {"measurement": "Ki", "setting": "[1]", "result": 23.6, "unit": "nM"}]}
{"smiles": "N[C@@H](Cc1ccc(O)cc1)C(=O)NC1CCCNC(=O)CNC(=O)[C@@H]2CCCN2C(=O)[C@H](Cc2ccc3ccccc3c2)NC1=O", "note": "(single isomer, unassigned)", "values": [{"measurement": "IC50", "setting": "Cavia porcellus", "result": 1220, "unit": "nM"}, {"measurement": "IC50", "setting": "Mus musculus", "result": 10000, "unit": "nM"}, {"measurement": "Ki", "setting": "Mu-type opioid receptor", "result": 81.3, "unit": "nM"}, {"measurement": "Ki", "setting": "[1]", "result": 2140, "unit": "nM"}]}
{"smiles": "N[C@@H](Cc1ccc(O)cc1)C(=O)N[C@@H]1CCNC(=O)CNC(=O)[C@H]2CCCN2C(=O)[C@H](Cc2ccc3ccccc3c2)NC1=O", "values": [{"measurement": "IC50", "setting": "Cavia porcellus", "result": 353, "unit": "nM"}, {"measurement": "IC50", "setting": "Mus musculus", "result": 1000, "unit": "nM"}, {"measurement": "Ki", "setting": "Mu-type opioid receptor", "result": 6.41, "unit": "nM"}, {"measurement": "Ki", "setting": "[1]", "result": 70.8, "unit": "nM"}]}
